Reference: ChEMBL document CHEMBL2202986, “Guaianolide sesquiterpene lactones, a source to discover agents that selectively inhibit acute myelogenous leukemia stem and progenitor cells” (J Med Chem, 2012)
The source made the active and inactive calls.

Columns and labels:
[1] = Reduction in colony forming units of leukemia stem/progenitor cells at 5 uM after 15 to 20 days; format: functional, Homo sapiens
Method in brief: (§1)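 Mononuclear cells from AML patient […] were exposed to drug for 18 h in serum-free IMDM, then plated in triplicate in M3434 methylcellulose. Total colonies (CFC-Mix, CFC-GM, CFC-G, CFC-M, BFU-E) were scored by morphology after 15−20 days.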

[2] = Reduction in colony forming units of leukemia stem/progenitor cells at 10 uM after 15 to 20 days; format: functional, Homo sapiens; method in brief: as §1
[3] = AUC (0 to infinity) in mouse at 100 mg/kg, iv; format: ADME, organism-based; parameters: time infinity, dose 100 mg/kg, route intravenous; conditions: plasma
Method in brief: (§2)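 Male Kunming mice (20 2 g), fasted 12 h before dosing with water available, given DMAMCL as an aqueous solution iv (n = 5). Blood was drawn from the orbital veins at set times. DMAMCL and MCL in plasma were measured, and parameters were derived by a noncompartmental model.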

[4] = Total clearance in mouse at 150 mg/kg, po; format: ADME, organism-based; parameters: dose 150 mg/kg, route oral; conditions: in vivo
Method in brief: (§3)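 Male Kunming mice (20 2 g), fasted 12 h before dosing with water available, given DMAMCL as an aqueous solution po (n = 5). Blood was drawn from the orbital veins at set times. Plasma DMAMCL and MCL were followed, and parameters came from noncompartmental analysis.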

[5] = Mean retention time (0 to infinity) in mouse at 150 mg/kg, po; format: ADME, organism-based; parameters: dose 150 mg/kg, route oral; conditions: in vivo; method in brief: as §3
[6] = Induction of apoptosis in CD34+ leukemia stem/progenitor cells assessed as necrotic cells at 10 uM using annexin V/propidium iodide by flow cytometry; format: functional, Homo sapiens
Method in brief: (§4)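 Primary AML patient cells were exposed to 10 μM compound for 18 h in IMDM, then stained with CD34-APC/CD38-PECy7. Annexin-V–FITC/PI was added and incubated for 15 min at room temperature before flow cytometry. Quadrants were defined as Q1 necrotic, Q2 late apoptotic, Q3 early apoptotic and Q4 viable.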

[7] = Mean retention time (0 to t) in mouse at 150 mg/kg, po; format: ADME, organism-based; parameters: dose 150 mg/kg, route oral; conditions: in vivo; method in brief: as §3
[8] = Cmax in mouse at 100 mg/kg, iv; format: ADME, organism-based; parameters: dose 100 mg/kg, route intravenous; conditions: in vivo; method in brief: as §2
[9] = Cytotoxicity against human CD34+ hematopioetic stem cells at 5 uM by immunostaining method; format: cell-based
Method in brief: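 Mononuclear cells were Ficoll-isolated from umbilical cord blood of a normal donor, cryopreserved, then rested in serum-free IMDM for 1 h. Cells were treated for 18 h in IMDM, stained with CD34-APC for 30 min, and labelled with Annexin-V–FITC/PI for 15 min at room temperature. Read by flow cytometry, normalized to vehicle, done in triplicate.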

[10] = Cytotoxicity against human leukemia stem/progenitor cells assessed as viable CD34+ cells at 10 uM after 18 hrs by annexin-V labeling-based flow cytometry relative to control; format: functional, CD34+ cell
[11] = Tmax in mouse at 150 mg/kg, po; format: ADME, organism-based; parameters: dose 150 mg/kg, route oral; conditions: in vivo; method in brief: as §3
[12] = test system: HL-60; test: Cytotoxicity against human HL60 cells after 18 hrs by annexin-V labeling-based flow cytometry; format: functional, cell-based; conditions: HL-60, 18 h
[13] = Cmax in mouse at 150 mg/kg, po; format: ADME, organism-based; parameters: dose 150 mg/kg, route oral; conditions: in vivo; method in brief: as §3
[14] = Induction of apoptosis in CD34+ leukemia stem/progenitor cells assessed as early apoptotic cells at 10 uM using annexin V/propidium iodide by flow cytometry; format: functional, Homo sapiens; method in brief: as §4
[15] = Mean retention time (0 to t) in mouse at 100 mg/kg, iv; format: ADME, organism-based; parameters: dose 100 mg/kg, route intravenous; conditions: in vivo; method in brief: as §2
[16] = Half life in mouse at 150 mg/kg, po; format: ADME, organism-based; parameters: dose 150 mg/kg, route oral; conditions: in vivo; method in brief: as §3
[17] = Cytotoxicity against human HL60/A cells after 18 hrs by annexin-V labeling-based flow cytometry; format: functional, cell-based
[18] = Cytotoxicity against human leukemia stem/progenitor cells assessed as viable CD34+ cells at 5 uM after 18 hrs by annexin-V labeling-based flow cytometry; format: functional, CD34+ cell
Method in brief: (§5)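 Primary leukemia cells from AML patient blood were treated for 18 h in serum-free IMDM, then stained with CD34-APC and CD38-PECy7 for 30 min. After washing in cold PBS, cells were labelled with Annexin-V–FITC/PI for 15 min at room temperature and read by flow cytometry. Viability of total and CD34⁺ cells was normalized to untreated controls (mean, SD).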

[19] = Cytotoxicity against human leukemia cells assessed as cell viability at 10 uM after 18 hrs by annexin-V labeling-based flow cytometry
[20] = Cytotoxicity against human leukemia stem/progenitor cells assessed as cell viability at 5 uM after 18 hrs by annexin-V labeling-based flow cytometry; format: functional; conditions: in the assay text read “leukemia cells” for “leukemia stem/progenitor cells”, read-out: Activity; method in brief: as §5
[21] = AUC (0 to infinity) in mouse at 150 mg/kg, po; format: ADME, organism-based; parameters: dose 150 mg/kg, route oral, time infinity; conditions: plasma; method in brief: as §3
[22] = Induction of apoptosis in CD34+ leukemia stem/progenitor cells assessed as viable cells at 10 uM using annexin V/propidium iodide by flow cytometry; format: functional; conditions: Homo sapiens; read-out: Activity; method in brief: as §4
[23] = test system: Mus musculus; test: Volume of distribution in mouse at 150 mg/kg, po; format: ADME, organism-based; parameters: dose 150 mg/kg, route oral; conditions: in vivo
Method in brief: (§6)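 Male Kunming mice (20 2 g) were fasted 12 h with water available. An aqueous solution was dosed po (150 mg/kg) or iv (100 mg/kg), n = 5 per route. Blood was drawn from the orbital veins at set times to measure DMAMCL and released MCL. Parameters come from a noncompartmental model and are given as mean with SD.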

[24] = test system: Homo sapiens; test: Antitumor activity against human leukemia stem/progenitor cells xenografted in NOD/SCID mouse assessed as reduction of CD45+CD33+ cells in spleen compound pretreated for 18 hrs before grafting process measured after 8 weeks; format: functional, tissue-based
Method in brief: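 Fresh primary AML patient cells were exposed for 18 h to saline or compound. Equal numbers of surviving cells were then injected iv into NOD/SCID mice. After 8 weeks the mice were sacrificed, and the spleen CD33⁺CD45⁺ human cells were quantified by flow cytometry, with each animal analysed individually.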

[25] = Induction of apoptosis in CD34+ leukemia stem/progenitor cells assessed as late apoptotic cells at 10 uM using annexin V/propidium iodide by flow cytometry; format: functional, Homo sapiens; method in brief: as §4
[26] = Volume of distribution in mouse at 100 mg/kg, iv; format: ADME, organism-based; parameters: dose 100 mg/kg, route intravenous; conditions: in vivo; method in brief: as §6
[27] = Total clearance in mouse at 100 mg/kg, iv; format: ADME, organism-based; parameters: dose 100 mg/kg, route intravenous; conditions: in vivo; method in brief: as §2
[28] = Half life in mouse at 100 mg/kg, iv; format: ADME, organism-based; parameters: dose 100 mg/kg, route intravenous; conditions: in vivo; method in brief: as §2
[29] = Cytotoxicity against human leukemia stem/progenitor cells assessed as viable CD34+ cells at 10 uM after 18 hrs by annexin-V labeling-based flow cytometry; format: functional, CD34+ cell
[30] = AUC (0 to t) in mouse at 100 mg/kg, iv; format: ADME, organism-based; parameters: dose 100 mg/kg, route intravenous; conditions: plasma; method in brief: as §2
[31] = Cytotoxicity against human leukemia stem/progenitor cells assessed as viable CD34+CD38- cells at 10 uM after 18 hrs by annexin-V labeling-based flow cytometry relative to control; format: functional
[32] = Mean retention time (0 to infinity) in mouse at 100 mg/kg, iv; format: ADME, organism-based; parameters: dose 100 mg/kg, route intravenous; conditions: in vivo; method in brief: as §2
[33] = AUC (0 to t) in mouse at 150 mg/kg, po; format: ADME, organism-based; parameters: dose 150 mg/kg, route oral; conditions: plasma; method in brief: as §3
[34] = Reduction in colony forming units of leukemia stem/progenitor cells at 0.1 uM after 15 to 20 days; format: functional, Homo sapiens; method in brief: as §1
[35] = Cytotoxicity against human leukemia stem/progenitor cells assessed as viable CD34+ cells at 0.1 uM after 18 hrs by annexin-V labeling-based flow cytometry; format: functional, CD34+ cell; method in brief: as §5
[36] = Cytotoxicity against human leukemia stem/progenitor cells assessed as viable CD34+ cells at 0.5 uM after 18 hrs by annexin-V labeling-based flow cytometry; format: functional, CD34+ cell; method in brief: as §5
[37] = Cytotoxicity against human leukemia stem/progenitor cells assessed as cell viability at 0.1 uM after 18 hrs by annexin-V labeling-based flow cytometry; format: functional; conditions: in the assay text read “leukemia cells” for “leukemia stem/progenitor cells”, read-out: Activity; method in brief: as §5
[38] = Antitumor activity against human leukemia stem/progenitor cells xenografted in NOD/SCID mouse assessed as survival time at 1 mg/kg, iv administered every other day total of four doses starting from 8 weeks post grafting (reference value: 43 days)
[39] = Cytotoxicity against human leukemia stem/progenitor cells assessed as cell viability at 0.5 uM after 18 hrs by annexin-V labeling-based flow cytometry; format: functional; conditions: read-out: Activity; method in brief: as §5
[40] = Reduction in colony forming units of leukemia stem/progenitor cells at 0.05 uM after 15 to 20 days; format: functional, Homo sapiens; method in brief: as §1

C=C1C(=O)O[C@H]2[C@H]1CCC(C)=C1CC[C@@](C)(O)[C@@H]12 [MICHELIOLIDE]
CFU [1]: 4.5
CFU [2]: 0
AUC(0-inf) [3]: 5850 ng·h/mL
CL/F [4]: 376 mL/min/kg
MRT inf [5]: 8.28 h
Activity [6]: 0.127%
MRT last [7]: 7.59 h
Cmax [8]: 10700 ng/mL
Activity [9]: Non-toxic
fold change (FC) [10]: 3.2
Tmax [11]: 0.36 h
IC50 [12]: 5.5 µM
Cmax [13]: 2610 ng/mL
Activity [14]: 24.2%
MRT last [15]: 1.49 h
half-life [16]: 7.92 h
IC50 [17]: 6.2 µM
Activity [18]: 4.2%
viability at 10 µM [19]: 8.4%
viability at 5 µM [20]: 11.7%
AUC(0-inf) [21]: 6720 ng·h/mL
viability at 10 µM [22]: 1.42%
Vd [23]: 265.27 L/kg
Activity [24]: Active
Activity [25]: 69.4%
Vd [26]: 533 L/kg
clearance [27]: 288 mL/min/kg
half-life [28]: 12.7 h
Activity [29]: 2.3%
AUC(0-t) [30]: 5490 ng·h/mL
fold change (FC) [31]: 5.3
MRT inf [32]: 6.34 h
AUC(0-t) [33]: 6630 ng·h/mL

COc1cccc2c1C(=O)c1c(O)c3c(c(O)c1C2=O)C[C@@](O)(C(=O)CO)C[C@@H]3O[C@H]1C[C@H](N)[C@H](O)[C@H](C)O1 [DOXORUBICIN]
CFU [34]: 170
Activity [35]: 115%
Activity [36]: 49.1%
IC50 [12]: 0.05 µM
viability at 0.1 µM [37]: 37.6%
IC50 [17]: 6.7 µM
Survival [38]: 22 days
viability at 0.5 µM [39]: 49.1%
CFU [40]: 165
